Bioassay records deposited in PubChem BioAssay by several laboratories.
WT yeast gro inh: growth inhibition of WT yeast, mitochondrial fusion screen | mitochondrial fusion phenotypic screen, WT strain | AID 1362 | inhibition, % at 10 µM | actives 2.1% (n = 190,000); in the data active = inhibition above about 58%; tested in S. cerevisiae
Ins promoter up: MIN6 insulin promoter up-regulation | MIN6 insulin promoter-GFP reporter, high-content imaging; active compounds read high | z-score at 5 µM | actives 0.3% (n = 190,000) | AID 1625;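 active = z-score above 3 at 5 µM with at least 500 cells counted in the well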
Cl transport mod: modulates chloride dependent transport by human KCC2; Q9H2X9; KCC2 cells, thallium flux FluoZin-2 fluorescence; B-score of Tl+ flux slope (higher = more flux/activation; lower = inhibition) at 10 µM; actives 2.2% (n = 190,000);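 active = thallium flux slope and its plate-corrected score both differing from the plate sample mean at a set confidence after two filtering rounds, in either direction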;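 also: slope of fluorescence scaled to starting intensity during 10 to 20 s after thallium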
Autophagy mod: modulators of autophagy | MEF GFP-LC3 puncta imaging; test concentration mostly 10 µM | calls only at 10 µM (by protocol) | actives 0.98% (n = 190,000) | AID 463193;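 active = percentage of spot-positive cells more than 3 SD above its plate mean, without a fluorescence outlier flag or 80% toxicity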
SKKanGAS inh: inhibitors of SKKanGAS S. pyogenes growth in kanamycin (SK-promoter or general growth effect). BacTiter-Glo, 6 h. inhibition, % at 7.5 µM. actives 1.3% (n = 300,000). AID 1662;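 active = mean replicate score, as percent of positive control median, at least 50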;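 also: strain carries kanamycin resistance gene driven by streptokinase promoter and grows in 40 µg/ml kanamycin; loss of luminescence reflects streptokinase promoter inhibition or plain growth inhibition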
Rad51 HR inh: Rad51 (human) homologous recombination inhibition; Q06609; hRad51 DNA strand exchange, fluorescence dequenching; inhibition, % at 10 µM; actives 0.085% (n = 200,000); AID 1385;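 active = inhibition above 40% at the single screening dose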
Target sequence (Q06609 whole entry, looked up): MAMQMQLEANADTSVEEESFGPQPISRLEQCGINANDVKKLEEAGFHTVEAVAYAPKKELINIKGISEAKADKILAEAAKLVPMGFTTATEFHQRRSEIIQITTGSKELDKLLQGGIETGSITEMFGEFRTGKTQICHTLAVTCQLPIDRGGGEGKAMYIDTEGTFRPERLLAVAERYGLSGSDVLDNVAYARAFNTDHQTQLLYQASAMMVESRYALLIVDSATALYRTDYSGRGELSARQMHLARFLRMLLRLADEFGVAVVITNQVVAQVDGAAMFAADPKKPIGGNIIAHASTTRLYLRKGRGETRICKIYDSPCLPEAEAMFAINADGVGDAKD
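material = hRad51 filaments on single-stranded DNA | reagent = Donor/quencher-labelled 47-bp dsDNA substrate | compound = 10 µM final, single point | schedule = strand-exchange reaction 15 min at room temperature | measured by = fluorescein emission 520 nm, excitation 485 nm | read-out basis = % inhibition versus plate control and blank means | benchmarks = plate controls and plate blanks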
Hits are given with their value; i = inactive; nt = no result given; + = active, no number; ! = repeats disagree. The list is not random: actives were taken first. Their share in the collection is about 4.2%.

SMILES | WT yeast gro inh | Ins promoter up | Cl transport mod | Autophagy mod | SKKanGAS inh | Rad51 HR inh
COc1ccc(N2CCN(CC(=O)N3c4ccccc4CC3C)CC2)cc1 (centres undefined) | nt | nt | nt | nt | i | nt
CCCn1c(N)c(C(=O)COC(=O)c2c(C)noc2C)c(=O)n(C)c1=O | i | i | i | i | i | i
Cc1ccccc1CC(=O)N1CCOCC1 | nt | nt | nt | nt | i | nt
CC(=O)NC(Cc1ccc(F)cc1)C(=O)NC1CCN(C(=O)NCc2ccccc2)CC1 (centres undefined) | nt | nt | nt | nt | i | nt
O=C(NNC(=S)Nc1cccc2ccccc12)c1cccc(Br)c1 | nt | nt | 14 | i | i | i
O=C(CCN1CCOCC1)N/N=C/c1cc(Br)cc(Br)c1O | i | i | i | i | 57 | i
O=C(Nc1cc(Cl)cc(Cl)c1)N1CCCC1 | nt | i | i | nt | 59 | nt
COC(=O)Nc1ccc(S(=O)(=O)N2CCCC(C(=O)N3CCCCCC3)C2)cc1 (centres undefined) | i | i | nt | + | i | i
CCc1nc(N2CCN(C(C)=O)CC2)c(C#N)c2c1COC(C)(C)C2 | nt | i | i | nt | i | i
NNc1nc(-c2ccccc2)nc(-c2ccccc2)c1Br | nt | nt | nt | nt | i | nt
CC1=CC2=NC(=O)/C(=C\c3ccc(-c4cccc(Cl)c4)o3)C(=N)N2O1 | i | i | i | + | i | i
CC(C)(C)c1ccccc1OCCCCCn1ccnc1 | i | i | i | i | 63 | i
Cc1ccc(C(C)C)c(OCCCNCc2cccnc2)c1 | i | i | i | i | i | i
Cc1ccc(NC(=O)CN2C(=O)S/C(=C\c3ccc(-c4cccc(C(=O)O)c4C)o3)C2=O)cc1 | i | i | i | i | 53 | i
CCOC(=O)N1CCC(N2Cc3cccc(C(=O)Nc4ccc(CC)cc4)c3C2=O)CC1 | 69.3 | i | i | i | i | i
CCC(Oc1ccccc1)C(=O)NC1C(=O)N2C1SC(C)(C)C2C(=O)O (centres undefined) | i | i | i | i | 111 | i
O=C(CSc1nnc(-c2ccc3c(c2)OCO3)o1)Nc1ncc(Cl)cc1Cl | i | i | i | i | i | i
CS(=O)(=O)N(CCc1ccccc1)CC(=O)N1CCCCC1 | i | i | i | i | i | i
c1csc(CCNc2ncnc3sc4c(c23)CCC4)c1 | i | i | -4.5 | i | i | i
Cc1cccc(C(=O)NC(CC(=O)O)c2ccc(OC3CCCC3)cc2)c1[N+](=O)[O-] (centres undefined) | i | nt | i | i | i | 43.7
Cc1ccc(/C=N/NC(=O)c2ccoc2C)s1 | i | i | i | i | i | i
O=C(c1ccc(-c2ccccc2)cc1)C1CCCN(C(=O)c2ccncc2)C1 (centres undefined) | i | i | i | + | i | i
O=C(OCc1cccc(C(F)(F)F)c1)c1ccc[nH]c1=O | nt | nt | nt | nt | i | nt
CCOC(=O)C(CCCP(=O)(c1ccccc1)c1ccccc1)(NC(C)=O)C(=O)OCC | nt | i | i | nt | i | nt
CC(=O)n1c2ccccc2c2ccccc21 | i | nt | i | i | i | i
SMILES | WT yeast gro inh | Ins promoter up | Cl transport mod | Autophagy mod | SKKanGAS inh | Rad51 HR inh
CCN(CC)c1ccc(C(=O)OCc2cc(=O)oc3cc(O)ccc23)cc1 | i | i | i | i | 51 | i
CCc1nc(N2CCN(C(=O)c3ccco3)CC2)c(C#N)c2c1COC(C)(C)C2 | nt | nt | nt | nt | i | nt
Cc1ccc(C)c(NC(=O)c2ccccc2C(=O)c2ccccc2)c1 | 62.8 | i | i | i | i | i
Cc1cccc(C)c1Nc1nnc(SCC(=O)c2ccc(Br)s2)s1 | i | i | i | i | i | i
Cc1cccc(CN2CCCC(C(=O)c3ccc4c5c(cccc35)CC4)C2)n1 (centres undefined) | i | nt | i | i | 65.0 | i
O=C(COC(=O)c1ccccc1NCCO)Nc1cc(C(F)(F)F)ccc1N1CCOCC1 | nt | nt | nt | nt | i | nt
COc1ccc(CNC(=O)CS(=O)Cc2nc(-c3ccc(C)cc3)oc2C)cc1 (centres undefined) | i | i | nt | i | i | i
CCCCOCCCNC(=O)N[C@H](C(=O)OC)C(C)CC (some centres undefined) | nt | nt | i | nt | i | i
CCN(CC)S(=O)(=O)c1ccc(C)c(NC(=O)COC(=O)c2ccc(C)c(S(=O)(=O)N3CCOCC3)c2)c1 | i | i | i | i | i | i
Nc1nc(CSc2nc3ccccc3s2)nc(Nc2ccccc2)n1 | i | i | i | i | i | i
O=C(Oc1ccc(-c2nnco2)cc1)N(c1ccccc1)c1ccccc1 | 58.3 | i | nt | i | i | i
COc1ccc2[nH]c3c(NCCC4=CCCCC4)ncnc3c2c1 | 84.2 | nt | i | i | i | i
Clc1ccc2ncc(-c3nnnn3-c3ccccc3)c(-c3ccccc3)c2c1 | 70 | i | i | i | i | i
Cc1ccc(S(=O)(=O)Nc2cc(Cl)c(O)c3ncccc23)cc1 | nt | nt | nt | nt | 78.9 | nt
C[C@@H](NC(=O)c1cc2c([nH]c3ccccc32)c(-c2ccccc2)n1)C(=O)O | nt | nt | nt | nt | i | nt
COc1ccc(-c2csc(NC(=O)CSc3nc(C)nc4sc(C(=O)O)c(C)c34)n2)cc1 | nt | i | i | nt | i | nt
O=C(NCc1ccccc1)C(c1ccncc1)N(C(=O)c1ccccn1)c1ccccc1 (centres undefined) | nt | nt | nt | nt | i | nt
COc1ccc(NC(=O)C(=O)NNC(=O)C(C)Oc2ccc(Cl)cc2Cl)cc1 (centres undefined) | i | i | 76 | i | 71 | i
CCc1ccc(NC(=O)CSc2nc3ccccc3c(=O)n2CCCN2CCC(C)CC2)cc1 | 79 | i | i | i | i | i
Cc1cc(C)c2c(N)c(C(=O)c3ccc(Cl)cc3)sc2n1 | i | i | i | i | i | i
O=c1c2c(nc3c(-c4ccc(Cl)cc4)c[nH]n13)CCCC2 | i | i | nt | i | 71.0 | i
C/C(=N/NS(=O)(=O)c1ccc(Cl)cc1)c1cccc(NC(=O)c2ccc(Cl)cc2Cl)c1 | i | nt | nt | i | 64.2 | nt
CCCc1ccc(OC(=O)c2ccc(O)cc2Cl)cc1 | i | i | i | i | 81.2 | i
O=C1OC2(CCCCC2)OC(=O)C1=CNc1nccs1 | i | i | i | i | i | i
O=C(NC1CCCC1)C(=O)N(Cc1cccnc1)C(C(=O)NCC1CCCO1)c1ccco1 (centres undefined) | i | i | i | i | i | i
SMILES | WT yeast gro inh | Ins promoter up | Cl transport mod | Autophagy mod | SKKanGAS inh | Rad51 HR inh
CCC(=O)NC(=S)Nc1cccc(NC(=O)c2ccccc2)c1 | i | i | i | + | i | i
Cc1ccc2c(c1)N(CC(=O)NCCC1=CCCCC1)C(=O)c1cccnc1O2 | nt | nt | nt | nt | i | nt
O=C1OCC=C1NNC(=O)c1cccnc1 | i | i | i | i | i | i
Cc1ccc(-n2c(O)c(C=Nc3ccccc3-c3n[nH]c(=S)[nH]c3=O)c3ccccc3c2=O)c(C)c1 | i | i | i | i | 73 | i
CC(C)(C)n1nnnc1C(c1cccs1)N1CCCC2(CCCCC2)C1 (centres undefined) | 78 | nt | i | i | i | i
CC1CCc2nc(/C(C#N)=C/c3ccncc3)sc2C1 (centres undefined) | i | i | i | i | i | i
Cc1cc(C)c(C)c(S(=O)(=O)N2CCC(C(=O)Nc3ccc(S(=O)(=O)N4CCOCC4)cc3)CC2)c1C | nt | nt | nt | nt | i | nt
C=CCc1cccc(Cl)c1OCCCNC1CCCC1 | nt | nt | nt | nt | i | nt
COc1ccc(C(=O)/C=C/Nc2ccc([N+](=O)[O-])cc2C)cc1OC | i | i | i | i | i | i
CCC(=O)N/C(N)=N/c1nc(C)c2cc(C)c(C)cc2n1 | nt | i | i | nt | i | i
